Assay results gathered from unrelated publications.
Protocols differ between the studies behind these lines.
Cell line: SW480
Read-out: cell growth or viability

With `Cc1cc2c(cc1N1C(=O)c3cccc4c(CCCO)ccc(c34)C1=O)n(C)c(=O)n2C` (racemic) the GI50 was over 10000 nM (resazurin).
`COc1cc(Nc2nccc(-c3cnn4nc(OC)ccc34)n2)cc(C(F)(F)F)c1` gave an IC50 of 720 nM (ATP luminescence).
With `CC[C@H](C)C(=O)O[C@H]1C[C@@H](C)C=C2C=C[C@H](C)[C@H](CC[C@@H]3C[C@@H](O)CC(=O)O3)[C@H]21` the IC50 was 8.85 µg/mL (SRB; 72 h).
With `C=CCNC1=C2C[C@@H](C)C[C@H](OC)[C@H](O)[C@@H](C)/C=C(\C)[C@H](OC(N)=O)[C@@H](OC)/C=C\C=C(/C)C(=O)NC(=CC1=O)C2=O` the IC50 was 657 nM (MTT).
For `CC(C)C[C@H](NC(=O)[C@H](Cc1ccccc1)NC(=O)c1cnccn1)B(O)O`, the IC50 was 8.6 nM (ATP luminescence).
The IC50 of `COC1=C2C[C@@H](C)C[C@H](OC)[C@H](O)[C@@H](C)/C=C(\C)[C@H](OC(N)=O)[C@@H](OC)/C=C\C=C(/C)C(=O)NC(=CC1=O)C2=O` is reported as 308 nM (MTT).
The IC50 of `O=C(O)C[C@H](O)C[C@H](O)/C=C/c1c(C2CC2)nc2ccccc2c1-c1ccc(F)cc1` is reported as 32.3 µg/mL (SRB; 72 h).
`COc1cc([C@@H]2c3cc4c(cc3[C@@H](O[C@@H]3O[C@@H]5CO[C@@H](C)O[C@H]5[C@H](O)[C@H]3O)[C@H]3COC(=O)[C@H]23)OCO4)cc(OC)c1O` gave an IC50 of 17100 nM (MTT; 48 h).
